The source made the active and inactive calls. No cut-off for these calls is given here.

Experiment [1] concerns the target T1, Nuclear factor erythroid 2-related factor 2 (Mus musculus) (UniProt Q60795).
T1 sequence (whole entry): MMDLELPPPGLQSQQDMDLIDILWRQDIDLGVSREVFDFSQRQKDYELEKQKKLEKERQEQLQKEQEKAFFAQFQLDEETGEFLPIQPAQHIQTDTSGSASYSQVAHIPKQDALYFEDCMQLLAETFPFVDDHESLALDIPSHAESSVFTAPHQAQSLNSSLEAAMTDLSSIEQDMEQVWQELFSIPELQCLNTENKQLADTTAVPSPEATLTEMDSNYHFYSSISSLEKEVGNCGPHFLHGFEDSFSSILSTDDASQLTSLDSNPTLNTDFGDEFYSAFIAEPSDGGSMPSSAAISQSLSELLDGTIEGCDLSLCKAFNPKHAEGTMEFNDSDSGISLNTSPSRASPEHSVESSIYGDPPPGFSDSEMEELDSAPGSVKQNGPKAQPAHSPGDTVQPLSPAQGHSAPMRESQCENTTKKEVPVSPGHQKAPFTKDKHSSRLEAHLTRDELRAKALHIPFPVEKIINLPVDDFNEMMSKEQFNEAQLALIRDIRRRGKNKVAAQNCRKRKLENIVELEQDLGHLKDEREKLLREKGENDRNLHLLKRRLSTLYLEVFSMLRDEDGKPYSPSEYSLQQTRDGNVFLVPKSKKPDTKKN
In words: Induction of Nrf2-dependent NQO1 gene expression in mouse CATH.a cells at 1 uM after 6 hrs by RT-PCR analysis relative to control. The class given is cell-based. The gist of the method: (§1)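 CATH.a cells grown in RPMI 1640 with 8% horse serum and 4% FBS, exposed to graded concentrations for 6 h. mRNA analysed by RT-PCR with gene-specific primers, products run on 1% agarose gel, band densitometry normalized to GAPDH. At least duplicate cultures; fold induction versus untreated control ± SEM.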

The target of experiment [2] is T1, Nuclear factor erythroid 2-related factor 2 (Mus musculus). As to the kind of experiment: Induction of Nrf2-dependent GCLM gene expression in mouse CATH.a cells at 2 uM after 6 hrs by RT-PCR analysis relative to control. Type of experiment: cell-based. In outline: as §1
Experiment [3] has as its system Mus musculus. In words: Inhibition of motor deficits in MPTP-induced C57Bl/6 mouse parkinson's disease model assessed as total time taken on grid apparatus at 10 mg/kg/day, po for 3 days administered first dose at 24 hrs prior to first injection of 4X 20 mg/kg, ip MPTP challenge by vertical grid test (reference value: 34.8 +/-5.4s). The class given is functional.

Experiment [4] deals with Mus musculus. In words: Inhibition of motor deficits in MPTP-induced C57Bl/6 mouse parkinson's disease model assessed as number of successful steps taken on the apparatus at 10 mg/kg/day, po for 3 days administered first dose at 24 hrs prior to first injection of 4X 20 mg/kg, ip MPTP challenge by vertical grid test (reference value: 75.4 +/-6.2%). Set-up: scale not given: the % may be the effect or the level left. Type of experiment: functional.

Experiment [5] is filed under the species Mus musculus. As to the kind of experiment: Neuroprotection against BH4-induced mouse CATH.a cell death assessed as cell viability at >0.1 uM treated for 20 hrs prior to BH4 challenge for 24 hrs by ATP assay. The class given is functional. In outline:
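CATH.a cells (2.4 × 10⁴/well) pretreated with graded concentrations for 20 h, then challenged with 200 μM BH4 for a further 24 h. Viability as cellular ATP by CellTiter-Glo luminescence. At least duplicate cultures, percent of untreated control ± SEM, compared with BH4-treated cells.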

For experiment [6], the system named is Mus musculus. In words: Inhibition of motor deficits in MPTP-induced C57Bl/6 mouse parkinson's disease model assessed as time taken to turn around at 10 mg/kg/day, po for 3 days administered first dose at 24 hrs prior to first injection of 4X 20 mg/kg, ip MPTP challenge by vertical grid test (reference value: 12.4 +/-1.8 s). The class given is functional.
In experiment [7] the target is T1, Nuclear factor erythroid 2-related factor 2 (Mus musculus). In words: Induction of Nrf2-dependent NQO1 protein expression in mouse CATH.a cells at 0.1 uM after 24 hrs by western blot analysis. Type of experiment: cell-based. The gist of the method:
(§2)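 Cells (CATH.a) exposed to graded concentrations for 24 h, lysed in RIPA buffer with protease inhibitors. Equal protein separated on 10% SDS gel, blotted; primary antibodies overnight at 4 °C, HRP secondary, chemiluminescence. Densitometry normalized to β-actin. At least duplicate cultures, fold of untreated control ± SEM.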
For orientation: Immunoblotting shows a protein as a band on a membrane.

Experiment [8] has the same target. In words: Induction of Nrf2-dependent GCLM protein expression in mouse CATH.a cells at 0.1 uM after 24 hrs by western blot analysis. The class given is cell-based. In outline:
as §2

The target is the same in experiment [9]. In words: Induction of Nrf2-dependent GCLM protein expression in mouse CATH.a cells after 24 hrs by western blot analysis. Type of experiment: cell-based. In outline:
as §2

Experiment [10] shares this target. As to the kind of experiment: Activation of Nrf2 in mouse CATH.a cells assessed as increase in total Nrf2 protein level after 24 hrs by western blot analysis. The class given is cell-based. In outline: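 CATH.a cells (RPMI 1640, 8% horse serum, 4% FBS, 37 °C, 5% CO2) exposed to various concentrations for 24 h. Whole-cell lysate in RIPA buffer with protease inhibitors, 10% SDS-PAGE, Nrf2 immunoblot, chemiluminescence, densitometry normalized to β-actin. At least duplicate cultures, averaged, fold of untreated control ± SEM.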

Experiment [11] is filed under the species Mus musculus. In words: Neuroprotection against BH4-induced mouse CATH.a cell death assessed as cell viability at >0.1 uM treated for 20 hrs prior to BH4 challenge for 24 hrs by LDH activity assay. The class given is functional. In outline:
(§3)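 CATH.a cells at 2.4 × 10⁴/well given graded concentrations for 20 h, then 200 μM BH4 for an additional 24 h. Medium LDH activity from NADH oxidation with pyruvate, pH 7.4, read at 340 nm over 5 min. At least duplicate cultures, % untreated control ± SEM, compared against BH4-treated group.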

The species entered for experiment [12] is Mus musculus. As to the kind of experiment: Neuroprotection against BH4-induced mouse CATH.a cell death assessed as cell viability at 0.1 uM treated for 20 hrs prior to BH4 challenge for 24 hrs by LDH activity assay. The class given is functional. The gist of the method:
as §3

Experiment [13] relates to Mus musculus. In words: Inhibition of motor deficits in MPTP-induced C57Bl/6 mouse parkinson's disease model assessed as improvement in postural balance at 10 mg/kg/day, po for 3 days administered first dose at 24 hrs prior to first injection of 4X 20 mg/kg, ip MPTP challenge measured 6 days after last MPTP injection by hind-limb test. Type of experiment: functional, organism-based. In outline: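 C57Bl/6 males (n = 10/group), 10 mg/kg/day po for 3 days in N-methyl-2-pyrrolidone/20% Tween 80 saline. MPTP 4 × 20 mg/kg ip at 2 h intervals, begun 24 h after first dose. Six days after last MPTP injection, mice suspended by tail and hindlimb position scored 0−4. Mean ± SEM.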

For experiment [14], the target named is T1, Nuclear factor erythroid 2-related factor 2 (Mus musculus). As to the kind of experiment: Induction of Nrf2-dependent HO1 protein level in mouse BV-2 cells at 20 uM after 24 hrs by sandwich ELISA. Type of experiment: cell-based. In outline:
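Murine BV-2 microglia in DMEM/10% FBS, 2.0 × 10⁴ cells per well, treated at 20 μM for 24 h in triplicate. Lysates in NP-40 Tris buffer (pH 8.0) diluted tenfold; HO-1 measured by sandwich ELISA with HRP-streptavidin and Amplex Red fluorescence (ex 530/em 590 nm). Expressed as % of 0.04% DMSO vehicle control ± SEM; sulforaphane 5 μM as reference.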

Experiment [15] shares this target. As to the kind of experiment: Induction of Nrf2-dependent NQO1 protein expression in mouse CATH.a cells at 10 uM after 24 hrs by western blot analysis relative to control. Type of experiment: cell-based. The gist of the method: as §2
Experiment [16] has the same target. In words: Induction of Nrf2-dependent NQO1 gene expression in mouse CATH.a cells at 10 uM after 6 hrs by RT-PCR analysis relative to control. The class given is cell-based. The gist of the method: as §1

In the case of `COc1ccccc1S(=O)(=O)/C=C/c1ccccc1Cl`, the fold change (FC) in [1] came out at 1.95; in [2], 1.43; in experiment [15], 4.43; in experiment [16], 5.67. In addition, the Time in [3] is 10.3 s; in [6] it was 4 s. Moreover, the Activity was 96.9% in experiment [4], “Dose-dependent effect” in experiment [9], “Dose-dependent effect” in experiment [10] and 382% in experiment [14]. Besides, the result in experiment [5], in experiment [11] and in experiment [12] was Active. Also, the outcome in experiment [7] and in [8] was inactive. In experiment [13], the inhibition result is “Active”.
